Data on 2 molecules can be found in ChEMBL document CHEMBL1156966, “A new cytotoxic tambjamine alkaloid from the Azorean nudibranch Tambja ceutae” (Bioorg Med Chem Lett, 2010).

In one experiment the test system is Caco-2. Briefly: Cytotoxicity against human Caco-2 cells after 48 hrs by MTT assay. The following applies: Caco-2, 48 h. Format: functional, cell-based. The procedure, abridged:
(§1)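 Cells exposed 48 h to a range of concentrations, then counted. Viability and proliferation read by MTT, which measures mitochondrial dehydrogenase activity.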
For orientation: Tetrazolium dyes change colour on reduction, which living cells bring about.

A further experiment relates to H9c2. Briefly: Cytotoxicity against rat H9c2 cells after 48 hrs by MTT assay. It counts as cell-based. The conditions noted are these: H9c2, 48 h. Summed up: as §1
The test system of a further experiment is HeLa. Briefly: Cytotoxicity against human HeLa cells after 48 hrs by MTT assay. It counts as functional, cell-based. Summed up:
as §1

A further experiment relates to C6. Briefly: Cytotoxicity against rat C6 cells after 48 hrs by MTT assay. It counts as functional, cell-based. The following applies: C6, 48 h. Summed up:
as §1

The subject of another experiment is 3T3-L1. Briefly: Cytotoxicity against mouse 3T3L1 cells after 48 hrs by MTT assay. It counts as cell-based. The conditions noted are these: 3T3-L1, 48 h. Summed up:
as §1

As for `COC1=CC(c2ccc[nH]2)=N/C1=C/c1[nH]c(-c2ccc[nH]2)cc1OC`, the IC50 (commonly the point on the concentration scale where inhibition reaches its midpoint) was determined as 91 µM in the experiment with Caco-2; 107 µM in the experiment on H9c2; 70 µM in the experiment with HeLa; 7 µM with C6; 24 µM in the experiment with 3T3-L1.

As to `COC1=CC(c2ccc[nH]2)=N/C1=C\NCCC(C)C` [TAMBJAMINE K], the 50% inhibitory concentration (IC50) was 0.0035 µM in the experiment on Caco-2; 2.7 µM in the experiment with H9c2; 14.6 µM in the experiment with HeLa; 14 µM in the experiment with C6; 19 µM in the experiment with 3T3-L1.
